≈ marks a conversion by molar mass, not a printed value.
Experiments:
Clostridioides difficile [1] = test: Antibacterial activity against Clostridium difficile ATCC 43255 incubated for 46 hrs in anaerobic condition by CLSI-based broth microdilution assay; assay type: functional
Clostridioides difficile [2] = test: Antibacterial activity against Clostridium difficile 8290 incubated for 46 hrs in anaerobic condition by CLSI-based broth microdilution assay; assay type: functional
Clostridioides difficile [3] = test: Antibacterial activity against Clostridium difficile ATCC 700057 incubated for 46 hrs in anaerobic condition by CLSI-based broth microdilution assay; assay type: functional
Clostridioides difficile [4] = test: Antibacterial activity against Clostridium difficile 5680 incubated for 46 hrs in anaerobic condition by CLSI-based broth microdilution assay; assay type: functional
[5] = tested on: Mycobacterium tuberculosis; test: Antimycobacterial activity against recombinant Mycobacterium tuberculosis H37Rv expressed in green fluorescence protein by measuring increase in fluorescence after 10 days in presence of middlebrook 7H9/OADC medium by GFP reporter gene assay; assay type: functional; details: 240 h, time 10 day
Clostridioides difficile [6] = test: Antibacterial activity against Clostridium difficile 8264 incubated for 46 hrs in anaerobic condition by CLSI-based broth microdilution assay; assay type: functional
[7] = Aqueous solubility of the compound in phosphate buffer at pH 7 after 5 hrs by UHPLC analysis; assay type: physicochemical
How it was run: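 Solid added to 1.0 mL pH 7 phosphate buffer containing 50 µg/mL caffeine internal standard until saturated. Stirred 5 h at room temperature, passed through a 0.22 µm filter, then run on C18 UHPLC with a water/MeCN + 0.1 % HCOOH gradient. Analyte/IS peak-area ratio was converted to concentration using a linear calibration from MeOH standards at 50–500 µg/mL.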

Clostridioides difficile [8] = test: Antibacterial activity against Clostridium difficile BAA-1875 incubated for 46 hrs in anaerobic condition by CLSI-based broth microdilution assay; assay type: functional
Staphylococcus aureus [9] = test: Antibacterial activity against Staphylococcus aureus by CLSI-based broth microdilution method; assay type: functional
How it was run: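 S. aureus ATCC29213 grown overnight at 37 °C on MH II agar. MIC by CLSI broth dilution at about 7.5 × 10^5 CFU/well. Compounds diluted 2-fold in water from 1.0 mg/mL stocks in 50% methanol. Plates incubated overnight at 37 °C. MIC is the lowest concentration with no growth, read by eye.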

Staphylococcus aureus [10] = test: Antibacterial activity against Staphylococcus aureus ATCC 29213 incubated overnight by broth dilution method; assay type: functional
How it was run: (§1)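 Strains pre-grown overnight at 37 °C on Mueller Hinton II agar; CLSI broth dilution, inoculum about 7.5 × 10^5 CFU/well. Compounds taken from 1.0 mg/mL stocks in 50 % methanol/H2O, diluted in H2O as 2-fold series. Plates held at 37 °C overnight; MIC read visually as lowest concentration with no growth.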

Clostridioides difficile [11] = test: Antibacterial activity against Clostridium difficile under anaerobic condition by CLSI-based broth microdilution assay; assay type: functional
How it was run: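 Isolates streaked on Brucella agar with hemin, vitamin K and 5% sheep blood, anaerobic 35–37°C, 44–48 h. CLSI broth microdilution in Brucella broth with hemin, vitamin K, 5% laked horse blood. Test agents in DMSO, 2-fold series, 16–0.015 µg/mL. Inoculum from a 0.5 McFarland suspension diluted 1:10. Incubated anaerobically 35–37°C, read at 46 h; MIC = lowest concentration inhibiting visible growth.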

Clostridioides difficile [12] = test: Antibacterial activity against Clostridium difficile 8260 incubated for 46 hrs in anaerobic condition by CLSI-based broth microdilution assay; assay type: functional
Clostridioides difficile [13] = test: Antibacterial activity against Clostridium difficile BAA-1805 incubated for 46 hrs in anaerobic condition by CLSI-based broth microdilution assay; assay type: functional
Clostridioides difficile [14] = test: Antibacterial activity against Clostridium difficile incubated for 48 hrs by microbroth dilution method; assay type: functional
How it was run: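 Per CLSI, anaerobic broth microdilution in Brucella broth with hemin, vitamin K and 5% laked horse blood. Isolates pre-grown anaerobically on supplemented Brucella blood agar, 35–37 °C, 44–48 h. Inoculum at 0.5 McFarland, diluted 1:10. 2-fold drug series from DMSO, 16–0.015 µg/mL. Incubated anaerobically at 35–37 °C and read at 46 h. MIC is the lowest concentration inhibiting visible growth.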

Clostridioides difficile [15] = test: Antibacterial activity against Clostridium difficile 8282 incubated for 46 hrs in anaerobic condition by CLSI-based broth microdilution assay; assay type: functional
Bacillus subtilis = test: Antibacterial activity against Bacillus subtilis DSM3256 incubated overnight by broth dilution method; assay type: functional; how it was run: as §1
Clostridioides difficile [16] = test: Antibacterial activity against Clostridium difficile ATCC 9689 incubated for 46 hrs in anaerobic condition by CLSI-based broth microdilution assay; assay type: functional; details: ATCC 9689 = DSM 1296

Q: Which MIC (Clostridioides difficile [1]) does the source give for `CCc1c(Cl)c(O)c(Cl)c(O)c1C(=O)O[C@@H]1[C@@H](O)[C@@H](OC)[C@@H](OC/C2=C\C=C\C[C@H](O)/C(C)=C/[C@H](CC)[C@@H](O[C@@H]3OC(C)(C)[C@@H](OC(=O)C(C)C)[C@H](O)[C@@H]3O)/C(C)=C/C(C)=C/C[C@@H]([C@@H](C)O)OC2=O)O[C@H]1C` here?
A: 0.03 µg/mL (≈ 0.0284 µM)

Q: What about the MIC (Clostridioides difficile [2]) of the same compound?
A: 0.03 µg/mL (≈ 0.0284 µM)

Q: And the MIC (Clostridioides difficile [3])?
A: 0.03 µg/mL (≈ 0.0284 µM)

Q: What about the MIC (Clostridioides difficile [4]) of the same compound?
A: 0.06 µg/mL (≈ 0.0567 µM)

Q: What about the MIC90 [5] of the same compound?
A: 0.25 µg/mL

Q: What about the MIC (Clostridioides difficile [6]) of the same compound?
A: 0.12 µg/mL (≈ 0.113 µM)

Q: What about the solubility at 5 h [7] of the same compound?
A: 84 µg/mL (≈ 79.4 µM)

Q: And the MIC (Clostridioides difficile [8])?
A: 0.03 µg/mL (≈ 0.0284 µM)

Q: What about the MIC (Staphylococcus aureus [9]) of the same compound?
A: 2 µg/mL (≈ 1.89 µM)

Q: And the MIC (Staphylococcus aureus [10])?
A: 8 µg/mL (≈ 7.56 µM)

Q: And the MIC (Clostridioides difficile [11])?
A: 0.012 µg/mL (≈ 0.0113 µM)

Q: What about the MIC (Clostridioides difficile [12]) of the same compound?
A: 0.06 µg/mL (≈ 0.0567 µM)

Q: What about the MIC (Clostridioides difficile [13]) of the same compound?
A: 0.12 µg/mL (≈ 0.113 µM)

Q: What about the MIC (Clostridioides difficile [14]) of the same compound?
A: 0.25 µg/mL (≈ 0.236 µM)

Q: What about the MIC (Clostridioides difficile [15]) of the same compound?
A: 0.03 µg/mL (≈ 0.0284 µM)

Q: What about the MIC (Bacillus subtilis) of the same compound?
A: 8 µg/mL (≈ 7.56 µM)

Q: And the MIC (Clostridioides difficile [16])?
A: ≤ 0.015 µg/mL

— ChEMBL document CHEMBL4665898, “Semisynthetic Analogs of the Antibiotic Fidaxomicin-Design, Synthesis, and Biological Evaluation” (ACS Med Chem Lett, 2020)
